Measured values taken from ChEMBL document CHEMBL5335784, “Discovery of a novel 1,3,4-oxadiazol-2-one-based NLRP3 inhibitor as a pharmacological agent to mitigate cardiac and metabolic complications in an experimental model of diet-induced metaflammation” (Eur J Med Chem, 2023).

What was measured:
[1] = Cytotoxicity against human THP-1 cells assessed as reduction in cell viability measured after 72 hr by MTT assay; format: toxicity, cell-based; details: read-out: TC50
Summary of the method: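 Undifferentiated THP-1 cells exposed to 0.1–100 μM compound for 72 h. Viability read by MTT reduction at 570 nm. TC50 from concentration–response; three experiments.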

[2] = n-Octanol/water distribution coefficient, log D of the compound at pH 7.4 measured after 4 hrs by shake flask method; format: physicochemical
Summary of the method: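 Shake-flask at room temperature between n-octanol and 50 mM phosphate buffer pH 7.4, ionic strength 0.15 M KCl. Phases were pre-saturated by 4 h shaking. Compound at about 0.1 mg/ml in buffer, shaken about 20 min with n-octanol, then centrifuged at 10000 rpm for 10 min.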

[3] = Metabolic stability of the compound in human serum at 100 uM measured after 24 hrs by RP-HPLC analysis; format: ADME, cell-free
Summary of the method: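 Human male AB serum at 37 °C with compound at 100 μM (from 10 mM DMSO stock), sampled over 24 h. Aliquots deproteinized with CH3CN/0.1% TFA, centrifuged, filtered and analysed by RP-HPLC (phenyl column, 226/254 nm) with calibration 1-100 μM. Pseudo-first-order t1/2 from exponential decay fit.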

[4] = Metabolic stability of the compound in human THP-1 cells at 100 uM measured after 24 hrs by RP-HPLC analysis; format: ADME, cell-based; details: thp-1, 24 h
Summary of the method: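 Lysate from PMA-differentiated THP-1 cells (RIPA buffer) at 37 °C with compound at 100 μM, added from 10 mM DMSO stock. Aliquots deproteinized with CH3CN/0.1% TFA, centrifuged, filtered and quantified by RP-HPLC at 226/254 nm against external standards. Pseudo-first-order t1/2 from exponential decay fit; three independent experiments.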

[5] = Stability of the compound in PBS at 100 uM at pH 7.4 measured after 24 hrs by RP-HPLC analysis; format: physicochemical; details: buffer, pH 7.4, 24 h
Summary of the method: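 Compound added from 10 mM DMSO stock to 50 mM PBS pH 7.4 at 37 °C. Sampled at intervals over 48 h and analysed by RP-HPLC with UV detection at 226/254 nm against calibration standards.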

Row | Compound | CC50 at 72 h [1] | also measured
1 | COC(=O)c1ccc(-c2noc(Cc3cccc(C(F)(F)F)c3)n2)cc1 | 94.5 µM | 
2 | CC(C)c1cc(Cl)cc(C(C)C)c1NC(=O)NS(=O)(=O)c1cc(C(C)(C)O)co1 | 92.5 µM | 
3 | CCOC(=O)c1ccc(Cn2nc(Cc3ccccc3Cl)oc2=O)cc1 | > 100 µM | 
4 | CC(C)(C)OC(=O)Cn1nc(Cc2ccccc2Cl)oc1=O | 98.9 µM | logD at 4 h [2]: 3.1
5 | CCOC(=O)C1CCCN(c2nnc(NC(=O)c3ccccc3Cl)s2)C1 (centres undefined) | 79.7 µM | 
6 | COc1ccc(Cn2nc(Cc3ccccc3Cl)oc2=O)cc1 | 64.8 µM | 
7 | COC(=O)c1ccc(-c2noc(Cc3ccccc3Cl)n2)cc1 | > 100 µM | 
8 | O=c1oc(Cc2ccccc2Cl)nn1Cc1nn[nH]n1 | > 100 µM | logD at 4 h [2]: -1.09
9 | COC(=O)c1ccc(-c2nc(Cc3cccc(C(F)(F)F)c3)no2)cc1 | > 100 µM | 
10 | CCOC(=O)CN(C)c1nnc(NC(=O)c2ccccc2Cl)s1 | 96.1 µM | 
11 | O=C(O)c1ccc(-c2nc(Cc3cccc(C(F)(F)F)c3)no2)cc1 | 27.3 µM | 
12 | CCOC(=O)CN(Cc1ccccc1)c1nnc(NC(=O)c2ccccc2Cl)s1 | 91.6 µM | 
13 | O=C(O)Cn1nc(Cc2ccccc2Cl)oc1=O | 94.6 µM | Stability [3]: Stable; Stability [4]: Stable; logD at 4 h [2]: -1.66; Stability [5]: Stable
